Reference: ChEMBL document CHEMBL3593175, “Bicyclic [3.3.0]-Octahydrocyclopenta[c]pyrrolo Antagonists of Retinol Binding Protein 4: Potential Treatment of Atrophic Age-Related Macular Degeneration and Stargardt Disease” (J Med Chem, 2015)

Key:
[1] = test system: Rattus norvegicus; assay: Apparent terminal half life in Sprague-Dawley rat at 2 mg/kg, iv by HPLC/MS/MS method; assay type: ADME, organism-based; conditions: in vivo
In short: (§1)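 Male Sprague Dawley rats, 3 per group, single dose: 2.0 mg/kg IV tail vein (0.4 mg/mL, 5 mL/kg; 3% DMA/45% PEG300/12% ethanol/40% sterile water) or 5.0 mg/kg oral gavage (0.5 mg/mL, 10 mL/kg; 2% Tween 80 in 0.9% saline). Plasma sampled pre-dose to 48 h, assayed by HPLC/MS/MS. Non-compartmental analysis; AUC by log/linear (IV) or linear up/log down trapezoidal (PO).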

[2] = test system: Rattus norvegicus; assay: Elimination half life in Sprague-Dawley rat at 5 mg/kg, po measured on day 1 by HPLC/MS/MS method; assay type: ADME, organism-based; conditions: in vivo
In short: (§2)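 Male Sprague Dawley rats (n=3) were given one 5 mg/kg oral gavage dose (1.0 mg/mL) on Day 1 in 2% Tween 80 in 0.9% saline. Plasma was sampled pre-dose and at 0.25–48 h and measured by HPLC/MS/MS. Non-compartmental analysis: Cmax and Tmax taken directly from the data; half-life from terminal regression over at least three non-zero points after Tmax.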

[3] = test system: Rattus norvegicus; assay: AUClast in Sprague-Dawley rat at 5 mg/kg, po qd administered for 7 days measured on day 7 post last dose by HPLC/MS/MS method; assay type: ADME, organism-based; design: dose 5 mg/kg, route oral, time 0 - last; conditions: in vivo, 168 h
In short: (§3)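 Male Sprague Dawley rats (n=3) were dosed orally by gavage at 5 mg/kg (1.0 mg/mL) once daily on Days 1–7, with a vehicle group run in parallel. Plasma was taken pre-dose on Days 1–6, then pre-dose and at 0.25–48 h on Day 7, and analysed by HPLC/MS/MS. Non-compartmental PK; terminal half-life needed at least three non-zero points after Tmax.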

[4] = Plasma concentration in Sprague-Dawley rat at 5 mg/kg, po qd administered for 7 days measured at 48 hrs post dose on day 7 by HPLC/MS/MS method; assay type: ADME, organism-based; in short: as §3
[5] = test system: Plasma; assay: Protein binding in rat plasma; assay type: ADME, cell-free
[6] = target: Cytochrome P450 2D6 (Homo sapiens, UniProt P10635); assay: Inhibition of CYP2D6 (unknown origin); assay type: ADME
[7] = Intrinsic clearance in cynomolgus monkey liver microsomes; assay type: ADME, Macaca fascicularis
[8] = test system: Rattus norvegicus; assay: Apparent terminal half life in Sprague-Dawley rat at 5 mg/kg, po by HPLC/MS/MS method; assay type: ADME, organism-based; conditions: in vivo; in short: as §1
[9] = Plasma concentration in Sprague-Dawley rat at 5 mg/kg, po qd administered for 7 days measured on day 7 prior to administration of last dose by HPLC/MS/MS method; assay type: ADME, organism-based; in short: as §3
[10] = test system: Rattus norvegicus; assay: Volume of distribution at steady state in Sprague-Dawley rat at 2 mg/kg, iv by HPLC/MS/MS method; assay type: ADME, organism-based; conditions: in vivo; in short: as §1
[11] = target: Voltage-gated inwardly rectifying potassium channel KCNH2 (Homo sapiens, UniProt Q12809); assay: Inhibition of human ERG expressed in HEK293 cells by patch clamp assay; assay type: cell-based
[12] = test system: Rattus norvegicus; assay: Plasma clearance in Sprague-Dawley rat at 2 mg/kg, iv by HPLC/MS/MS method; assay type: ADME, organism-based; conditions: in vivo; in short: as §1
[13] = test system: Rattus norvegicus; assay: AUClast in Sprague-Dawley rat at 5 mg/kg, po measured on day 1 by HPLC/MS/MS method; assay type: ADME, organism-based; design: dose 5 mg/kg, time 0 - last, route oral; conditions: in vivo; in short: as §2
[14] = test system: Rattus norvegicus; assay: Elimination half life in Sprague-Dawley rat at 5 mg/kg, po qd administered for 7 days measured on day 7 post last dose by HPLC/MS/MS method; assay type: ADME, organism-based; conditions: in vivo, 168 h; in short: as §3
[15] = test system: Liver microsome; assay: Intrinsic clearance in human liver microsomes; assay type: ADME
[16] = Metabolic stability in human liver microsomes assessed as compound remaining at 10 uM after 30 mins; assay type: ADME; conditions: read-out: Stability
[17] = Kinetic solubility in phosphate buffered saline at pH 7.4; assay type: physicochemical; conditions: buffer
[18] = test system: Rattus norvegicus; assay: AUClast in Sprague-Dawley rat at 5 mg/kg, po by HPLC/MS/MS method; assay type: ADME, organism-based; design: dose 5 mg/kg, time 0 - last, route oral; conditions: in vivo; in short: as §1
[19] = test system: Rattus norvegicus; assay: AUClast in Sprague-Dawley rat at 2 mg/kg, iv by HPLC/MS/MS method; assay type: ADME, organism-based; design: dose 2 mg/kg, time 0 - last, route intravenous; conditions: in vivo; in short: as §1
[20] = target: Cytochrome P450 2C9 (Homo sapiens, UniProt P11712); assay: Inhibition of CYP2C9 (unknown origin)
[21] = test system: Rattus norvegicus; assay: Decrease in RBP4 level in Sprague-Dawley rat plasma at 5 mg/kg, po qd administered for 7 days measured on day 7 post last dose relative to vehicle-treated control; assay type: functional; design: scale not given: the % may be the effect or the level left
In short: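 Male Sprague Dawley rats received 5 mg/kg or vehicle by oral gavage once daily for 7 days, 3 per group. Whole blood clotted 30 min at room temperature, then was centrifuged at 2000g for 15 min at 4°C. Serum RBP4 was measured by dual ELISA kit per the manufacturer's instructions.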

[22] = test system: Rattus norvegicus; assay: Cmax in Sprague-Dawley rat at 5 mg/kg, po qd administered for 7 days measured on day 7 post last dose by HPLC/MS/MS method; assay type: ADME, organism-based; design: dose 5 mg/kg, route oral; conditions: in vivo, 168 h; in short: as §3
[23] = test system: Rattus norvegicus; assay: Tmax in Sprague-Dawley rat at 5 mg/kg, po by HPLC/MS/MS method; assay type: ADME, organism-based; conditions: in vivo; in short: as §1
[24] = target: T1, Nuclear receptor subfamily 1 group I member 2 (Homo sapiens, UniProt O75469); assay: Activation of human PXR; assay type: ADME
T1 sequence (O75469 whole entry): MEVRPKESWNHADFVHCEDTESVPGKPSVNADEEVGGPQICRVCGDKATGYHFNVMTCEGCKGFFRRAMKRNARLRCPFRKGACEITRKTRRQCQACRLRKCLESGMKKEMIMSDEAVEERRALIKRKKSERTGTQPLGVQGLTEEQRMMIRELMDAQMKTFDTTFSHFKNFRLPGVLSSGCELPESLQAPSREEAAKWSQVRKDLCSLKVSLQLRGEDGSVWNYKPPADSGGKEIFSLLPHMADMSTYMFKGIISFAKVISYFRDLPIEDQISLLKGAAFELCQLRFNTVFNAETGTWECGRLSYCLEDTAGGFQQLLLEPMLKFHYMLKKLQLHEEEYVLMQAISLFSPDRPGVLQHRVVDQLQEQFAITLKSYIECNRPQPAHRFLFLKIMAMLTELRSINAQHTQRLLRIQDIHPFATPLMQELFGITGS

[25] = test system: Plasma; assay: Initial plasma concentration in Sprague-Dawley rat at 2 mg/kg, iv by HPLC/MS/MS method; assay type: ADME, organism-based; conditions: in vivo; in short: as §1
[26] = test system: Rattus norvegicus; assay: Decrease in RBP4 level in Sprague-Dawley rat plasma at 5 mg/kg, po relative to vehicle-treated control; assay type: functional; design: scale not given: the % may be the effect or the level left
In short: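 Male Sprague-Dawley rats were dosed by oral gavage at 10 mL/kg, with 2% Tween 80 in 0.9% saline as vehicle, […]. A vehicle-dosed group served as control. Whole blood was clotted for 30 min at room temperature, then centrifuged at 2000g for 15 min at 4°C to give serum. Serum RBP4 was measured by dual ELISA.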

[27] = test system: MDCK; assay: Apparent permeability across apical to basolateral side in MDCK cells expressing MDR1; assay type: ADME, cell-based, Canis lupus familiaris; conditions: dog
[28] = Metabolic stability in rat liver microsomes assessed as compound remaining at 10 uM after 30 mins; assay type: ADME; conditions: read-out: Stability
[29] = test system: Rattus norvegicus; assay: AUC (0 to infinity) in Sprague-Dawley rat at 2 mg/kg, iv by HPLC/MS/MS method; assay type: ADME, organism-based; design: dose 2 mg/kg, route intravenous, time infinity; conditions: in vivo; in short: as §1
[30] = test system: Liver; assay: Intrinsic clearance in mouse liver microsomes; assay type: ADME
[31] = test system: Liver microsome; assay: Intrinsic clearance in rat liver microsomes; assay type: ADME
[32] = test system: Rattus norvegicus; assay: Oral bioavailability in Sprague-Dawley rat at 5 mg/kg by HPLC/MS/MS method; assay type: ADME, organism-based; conditions: in vivo; in short: as §1
[33] = target: Cytochrome P450 2C19 (Homo sapiens, UniProt P33261); assay: Inhibition of CYP2C19 (unknown origin); assay type: ADME
[34] = test system: Rattus norvegicus; assay: Cmax in Sprague-Dawley rat at 5 mg/kg, po measured on day 1 by HPLC/MS/MS method; assay type: ADME, organism-based; design: dose 5 mg/kg, route oral; conditions: in vivo; in short: as §2
[35] = test system: MDCK; assay: Apparent permeability across basolateral to apical side in MDCK cells expressing MDR1; assay type: ADME, cell-based, Canis lupus familiaris; conditions: dog
[36] = test system: Rattus norvegicus; assay: AUC (0 to infinity) in Sprague-Dawley rat at 5 mg/kg, po by HPLC/MS/MS method; assay type: ADME, organism-based; design: dose 5 mg/kg, time infinity, route oral; conditions: in vivo; in short: as §1
[37] = target: Cytochrome P450 3A4 (Homo sapiens, UniProt P08684); assay: Inhibition of CYP3A4 (unknown origin); assay type: ADME
[38] = test system: Rattus norvegicus; assay: Tmax in Sprague-Dawley rat at 5 mg/kg, po qd administered for 7 days measured on day 7 post last dose by HPLC/MS/MS method; assay type: ADME, organism-based; conditions: in vivo, 168 h; in short: as §3
[39] = test system: Rattus norvegicus; assay: Tmax in Sprague-Dawley rat at 5 mg/kg, po measured on day 1 by HPLC/MS/MS method; assay type: ADME, organism-based; conditions: in vivo; in short: as §2
[40] = Plasma concentration in Sprague-Dawley rat at 5 mg/kg, po measured at 48 hrs post dose on day 1 by HPLC/MS/MS method; assay type: ADME, organism-based; in short: as §2
[41] = test system: Rattus norvegicus; assay: Cmax in Sprague-Dawley rat at 5 mg/kg, po by HPLC/MS/MS method; assay type: ADME, organism-based; design: dose 5 mg/kg, route oral; conditions: in vivo; in short: as §1
[42] = Plasma concentration in Sprague-Dawley rat at 5 mg/kg, po qd administered for 7 days measured at 4 hrs post dose on day 7 by HPLC/MS/MS method; assay type: ADME, organism-based; in short: as §3

Chain of Cytochrome P450 3A4 (P08684 whole entry): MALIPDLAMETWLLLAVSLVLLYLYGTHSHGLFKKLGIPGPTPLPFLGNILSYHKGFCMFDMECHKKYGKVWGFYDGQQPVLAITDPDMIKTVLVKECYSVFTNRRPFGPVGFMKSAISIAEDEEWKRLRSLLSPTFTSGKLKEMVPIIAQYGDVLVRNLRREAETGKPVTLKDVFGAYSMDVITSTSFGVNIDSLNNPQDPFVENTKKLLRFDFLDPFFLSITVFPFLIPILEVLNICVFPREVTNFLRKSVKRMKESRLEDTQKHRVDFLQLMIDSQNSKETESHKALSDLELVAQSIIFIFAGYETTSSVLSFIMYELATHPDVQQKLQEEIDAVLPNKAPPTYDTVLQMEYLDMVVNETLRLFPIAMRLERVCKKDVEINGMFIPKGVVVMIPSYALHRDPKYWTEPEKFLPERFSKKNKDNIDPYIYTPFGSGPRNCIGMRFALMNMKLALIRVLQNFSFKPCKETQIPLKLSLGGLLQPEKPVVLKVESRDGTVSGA
Chain of Cytochrome P450 2D6 (P10635 whole entry): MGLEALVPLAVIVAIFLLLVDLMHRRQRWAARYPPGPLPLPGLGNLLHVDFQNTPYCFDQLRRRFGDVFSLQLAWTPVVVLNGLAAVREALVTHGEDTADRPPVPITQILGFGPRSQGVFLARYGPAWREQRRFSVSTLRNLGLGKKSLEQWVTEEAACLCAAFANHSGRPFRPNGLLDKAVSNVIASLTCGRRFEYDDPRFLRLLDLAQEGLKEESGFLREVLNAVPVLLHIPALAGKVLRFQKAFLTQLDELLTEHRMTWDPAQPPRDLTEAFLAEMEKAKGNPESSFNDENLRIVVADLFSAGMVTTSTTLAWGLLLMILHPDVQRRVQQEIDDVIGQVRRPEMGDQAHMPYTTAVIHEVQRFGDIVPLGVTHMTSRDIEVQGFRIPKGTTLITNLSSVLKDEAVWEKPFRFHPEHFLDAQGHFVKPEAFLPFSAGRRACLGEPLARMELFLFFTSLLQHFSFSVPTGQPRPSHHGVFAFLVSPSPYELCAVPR
Chain of Voltage-gated inwardly rectifying potassium channel KCNH2 (Q12809 whole entry): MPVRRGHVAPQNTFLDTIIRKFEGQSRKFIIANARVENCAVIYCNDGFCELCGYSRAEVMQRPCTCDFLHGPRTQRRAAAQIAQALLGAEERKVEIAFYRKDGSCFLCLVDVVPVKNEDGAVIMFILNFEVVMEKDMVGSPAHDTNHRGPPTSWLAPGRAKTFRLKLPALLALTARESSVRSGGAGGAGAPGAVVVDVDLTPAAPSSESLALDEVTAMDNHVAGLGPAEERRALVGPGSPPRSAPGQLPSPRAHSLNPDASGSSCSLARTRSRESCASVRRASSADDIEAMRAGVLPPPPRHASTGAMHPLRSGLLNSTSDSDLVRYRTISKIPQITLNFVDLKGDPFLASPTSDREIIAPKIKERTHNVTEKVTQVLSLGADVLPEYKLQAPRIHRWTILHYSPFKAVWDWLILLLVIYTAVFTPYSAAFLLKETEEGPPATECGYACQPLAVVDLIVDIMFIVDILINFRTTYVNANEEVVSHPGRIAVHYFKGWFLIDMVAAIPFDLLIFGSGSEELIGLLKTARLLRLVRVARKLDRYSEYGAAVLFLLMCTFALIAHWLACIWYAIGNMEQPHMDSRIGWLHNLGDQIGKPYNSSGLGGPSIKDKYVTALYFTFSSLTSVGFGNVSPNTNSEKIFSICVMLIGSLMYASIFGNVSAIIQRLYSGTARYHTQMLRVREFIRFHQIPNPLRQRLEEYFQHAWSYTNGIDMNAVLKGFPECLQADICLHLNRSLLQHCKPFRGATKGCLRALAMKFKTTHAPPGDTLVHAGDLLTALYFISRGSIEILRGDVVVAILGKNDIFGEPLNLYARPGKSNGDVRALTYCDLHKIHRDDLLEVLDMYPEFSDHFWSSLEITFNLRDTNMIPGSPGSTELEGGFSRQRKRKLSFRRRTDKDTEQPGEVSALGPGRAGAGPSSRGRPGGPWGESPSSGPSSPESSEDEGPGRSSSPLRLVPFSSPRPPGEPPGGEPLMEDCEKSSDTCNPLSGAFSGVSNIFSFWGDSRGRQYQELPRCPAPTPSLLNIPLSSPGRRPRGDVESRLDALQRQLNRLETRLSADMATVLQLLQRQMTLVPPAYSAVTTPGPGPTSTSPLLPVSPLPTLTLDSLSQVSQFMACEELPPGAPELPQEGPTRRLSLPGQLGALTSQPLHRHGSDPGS
Chain of Cytochrome P450 2C9 (P11712 whole entry): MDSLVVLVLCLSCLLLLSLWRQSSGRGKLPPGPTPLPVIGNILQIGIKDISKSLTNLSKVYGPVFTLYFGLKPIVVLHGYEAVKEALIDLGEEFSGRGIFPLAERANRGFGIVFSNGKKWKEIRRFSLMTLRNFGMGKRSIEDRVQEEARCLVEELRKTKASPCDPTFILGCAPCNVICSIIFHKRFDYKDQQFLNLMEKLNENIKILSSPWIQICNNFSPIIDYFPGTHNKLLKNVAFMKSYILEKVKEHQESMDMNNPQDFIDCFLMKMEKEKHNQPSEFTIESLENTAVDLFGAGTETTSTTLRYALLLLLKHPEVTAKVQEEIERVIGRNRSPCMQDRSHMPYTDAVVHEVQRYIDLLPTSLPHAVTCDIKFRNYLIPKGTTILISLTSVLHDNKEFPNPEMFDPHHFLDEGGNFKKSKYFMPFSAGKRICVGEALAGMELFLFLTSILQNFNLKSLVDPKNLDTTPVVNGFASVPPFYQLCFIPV
Chain of Cytochrome P450 2C19 (P33261 whole entry): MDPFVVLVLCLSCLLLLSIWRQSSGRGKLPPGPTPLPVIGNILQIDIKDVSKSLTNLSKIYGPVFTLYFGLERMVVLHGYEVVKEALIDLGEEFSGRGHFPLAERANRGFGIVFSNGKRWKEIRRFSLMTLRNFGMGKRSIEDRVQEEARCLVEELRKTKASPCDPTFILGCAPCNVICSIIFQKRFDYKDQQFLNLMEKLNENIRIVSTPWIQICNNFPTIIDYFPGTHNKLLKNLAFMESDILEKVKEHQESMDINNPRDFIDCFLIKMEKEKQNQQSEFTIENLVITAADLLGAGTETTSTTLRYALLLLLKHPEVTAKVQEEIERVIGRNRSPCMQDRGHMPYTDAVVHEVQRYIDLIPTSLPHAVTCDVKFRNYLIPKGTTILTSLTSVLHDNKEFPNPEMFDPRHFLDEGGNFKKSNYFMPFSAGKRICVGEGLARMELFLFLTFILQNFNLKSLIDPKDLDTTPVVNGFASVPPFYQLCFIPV

Compound: Cc1cc(C(=O)O)nc(N2C[C@H]3C[C@@H](c4ccccc4C(F)(F)F)C[C@H]3C2)n1
- betat1/2(app) [1]: 22 h
- beta t1/2 [2]: 31.9 h
- AUClast [3]: 6380 ng·h/mL
- concentration at 48 h [4]: 97.1 µM
- PPB [5]: 99.4%
- IC50 [6]: > 34 µM
- CLH [7]: 0.7 microL/ml/min
- betat1/2(app) [8]: 38.8 h
- concentration at 168 h [9]: 148 µM
- Vdss [10]: 0.156 L/kg
- IC50 [11]: > 30 µM
- CL [12]: 5.06 mL/h/kg
- AUClast [13]: 1695 µM·h
- beta t1/2 [14]: 49.4 h
- CLH [15]: < 0.7 microL/ml/min
- remaining at 0.5 h, 10 µM [16]: 94%
- Kinetic_solubility [17]: > 100 µM
- AUClast [18]: 2011 µM·h
- AUClast [19]: 795 µM·h
- IC50 [20]: > 34 µM
- Activity [21]: 95%
- Cmax [22]: 183 µM
- Tmax [23]: 2.67 h
- Activity [24]: Not Active
- C0 [25]: 58.6 µM
- Activity [26]: 85%
- Papp [27]: 74.7 ×10⁻⁶ cm/s
- remaining at 0.5 h, 10 µM [28]: 93%
- AUC [29]: 1017 µM·h
- CLH [30]: < 0.7 microL/ml/min
- CLH [31]: < 0.7 microL/ml/min
- F [32]: 143%
- IC50 [33]: > 34 µM
- Cmax [34]: 66.5 µM
- Papp [35]: 82.2 ×10⁻⁶ cm/s
- AUC [36]: 3636 µM·h
- IC50 [37]: > 34 µM
- Tmax [38]: 2.17 h
- Tmax [39]: 2.75 h
- concentration at 48 h [40]: 20 µM
- Cmax [41]: 62.2 µM
- concentration at 4 h [42]: 179 µM
